Screening data deposited in PubChem BioAssay by Broad Institute.
The full list was thinned out, with hits kept by preference.
IDH1 R132H inh = inhibitors of IDH1 R132H reductase, primary screen, biochemical, plate reader, single point. diaphorase/resazurin fluorescence, 60 min. Isocitrate dehydrogenase [NADP] cytoplasmic (Homo sapiens), O75874. actives 0.18% (n = 70,000). inhibition, % at 10 µM; in the data active means inhibition above about 34%; inconclusive means no clear call, values can overlap the other calls; inactive means below about 11%
KDM4C inh = inhibitors of GASC-1 (KDM4C) histone demethylase, primary screen, biochemical, single concentration HTS; Lysine-specific demethylase 4C (Homo sapiens), Q9H3R0; GST-KDM4C 2-372, H3K9me3 peptide, LANCE TR-FRET; inhibition, % at 12.5 µM; actives 0.15% (n = 96,000);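 active means mean replicate inhibition above about 25%, with at least 55% of replicates also reaching it, limit read from the data, passing the limit was not always enough; inconclusive means only one of those two conditions met; inactive means neither condition met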
Target sequence (Q9H3R0 2-372 limits assumed): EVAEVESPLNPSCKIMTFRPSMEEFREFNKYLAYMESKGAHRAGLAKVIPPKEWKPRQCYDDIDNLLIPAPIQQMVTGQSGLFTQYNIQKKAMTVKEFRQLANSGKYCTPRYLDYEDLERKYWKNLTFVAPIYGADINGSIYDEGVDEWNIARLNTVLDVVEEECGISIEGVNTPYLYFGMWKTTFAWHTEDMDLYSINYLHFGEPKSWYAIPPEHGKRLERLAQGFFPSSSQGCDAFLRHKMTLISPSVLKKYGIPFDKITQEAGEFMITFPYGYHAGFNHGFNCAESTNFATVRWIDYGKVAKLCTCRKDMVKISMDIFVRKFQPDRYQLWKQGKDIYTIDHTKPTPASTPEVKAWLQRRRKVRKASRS
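System: N-terminal GST-fused human GASC-1 (KDM4C) fragment, residues 2-372; amount: enzyme final amount 10 nM; incubation: reaction 30 min RT, detection step 1 h RT; medium: HEPES buffer, pH 7.5, plus ascorbate; technique: LANCE TR-FRET, Eu antibody, ULight-streptavidin, EDTA, ex 340 nm, em 618/671 nm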
T cruzi growth-1 = T. cruzi intracellular proliferation inhibitors, primary screen, cell-based, beta-gal Tulahuen parasites, NIH3T3 host, luminescence | T. cruzi beta-gal in NIH3T3, GalScreen luminescence, 90 h | inhibition, % at 8.34 µM | actives 5.9% (n = 77,000) | AID 624255, 2012;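 active means mean inhibition above about 93%, with at least 55% of replicates each passing it, limit read from the data, passing the limit was not always enough; inconclusive means only one of those two conditions holds; inactive means neither condition holds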
T cruzi growth-2 = T. cruzi intracellular proliferation inhibitors, confirmation, cell-based, NIH3T3 host, beta-gal parasite, luminescence, cherry-pick. shares compounds with T cruzi growth-1. T. cruzi beta-gal in NIH3T3, GalScreen luminescence, 90 h. inhibition, % at 8.35 µM. actives 72% (n = 5,600). AID 651739, 2012;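 active means mean replicate inhibition above about 95% and at least 55% of replicates individually reaching it, limit read from the data; inconclusive means only one of the two criteria is met; inactive means neither criterion is met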
T cruzi growth-3 = inhibitors of intracellular T. cruzi replication, confirmation, NIH3T3 host cells, beta-gal parasites, cherry-pick, set 2; shares compounds with T cruzi growth-1; T. cruzi beta-gal in NIH3T3, GalScreen luminescence, 90 h; inhibition, % at 2.09 µM; actives 21% (n = 5,600); AID 651740, 2012;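 active means mean inhibition above about 95%, with at least 55% of replicates also reaching it, limit read from the data; inconclusive means meets just one of the two conditions; inactive means meets neither condition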
NIH3T3 tox = cytotoxicity in mouse NIH/3T3 fibroblasts, confirmation, cytotoxicity control for T. cruzi proliferation inhibitor project, cell-based, cherry-pick, single point. shares compounds with T cruzi growth-1. NIH/3T3 viability, CellTiter-Glo ATP luminescence, 90 h. cytotoxicity (signal decrease), % at 8.35 µM. actives 14% (n = 5,600). AID 651742, 2012;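 active means mean signal decrease across replicates above about 35% based on untreated-well scatter, with enough replicates individually passing, limit read from the data; inconclusive means no rule stated though some were filed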
NIH3T3 tox 2 = NIH/3T3 fibroblast cytotoxicity, confirmation, cytotoxicity control, cell-based, cherry-pick, single point, set 2 | shares compounds with T cruzi growth-1 | inhibition, % at 24.9 µM | NIH/3T3 viability, CellTiter-Glo ATP luminescence, 90 h | actives 56% (n = 5,600);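 active means mean loss of cell viability signal at or above a set limit, and enough replicates individually reaching it; inconclusive means meets only the mean limit or only the replicate share; inactive means meets neither condition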
A number is an active result; n = inactive; u = inconclusive; x = no result given.

SMILES	IDH1 R132H inh	KDM4C inh	T cruzi growth-1	T cruzi growth-2	T cruzi growth-3	NIH3T3 tox	NIH3T3 tox 2
CCOC(=O)c1c(NC(=O)C23CCC(C)(C(=O)O2)C3(C)C)sc2c1CCCC2 (stereo unspecified)	n	x	x	x	x	x	x
CCCNC(=O)Nc1ccc2c(c1)OC[C@@H](C)N(Cc1ccccc1)C[C@@H](C)[C@@H](OC)CN(C)C2=O	n	n	n	x	x	x	x
O=C(CSc1n[nH]c(-c2ccncc2)n1)N1c2ccccc2Sc2ccccc21	n	x	x	x	x	x	x
COc1ccc(/C=C/C(=O)OC2C(C)OC(OC3C4C=COC(OC5OC(CO)C(O)C(O)C5O)C4C4(CO)OC34)C(O)C2O)cc1 (stereo unspecified)	n	x	x	x	x	x	x
C[C@H](CO)N1C[C@H](C)[C@H](CN(C)Cc2ccc(C(F)(F)F)cc2)Oc2c(NC(=O)Nc3ccc4c(c3)OCO4)cccc2C1=O	x	n	n	x	x	x	x
COc1cccc(OCC(=O)Nc2cccc(Oc3ccc4c(c3)C(=O)NC4=O)c2)c1	n	x	x	x	x	x	x
COC(=O)c1c(-c2cccc(C)c2)csc1NC(=O)c1ccccc1[N+](=O)[O-]	n	x	x	x	x	x	x
C[C@H]1CN([C@@H](C)CO)C(=O)c2cccc(NC(=O)c3ccncc3)c2O[C@@H]1CN(C)Cc1ccc(C(=O)Nc2ccccc2N)cc1	n	n	98	108	101	n	47
CC(C)CC#Cc1ccc2c(c1)O[C@@H](CN(C)C(=O)NC(C)C)[C@@H](C)CN([C@@H](C)CO)S2(=O)=O	n	n	n	x	x	x	x
C[C@@H]1CN([C@H](C)CO)S(=O)(=O)c2ccc(-c3cccc(C#N)c3)cc2O[C@@H]1CN(C)C(=O)c1ccc(F)cc1	n	n	101	102	n	u	88
CCCN(C)C[C@@H]1Oc2cc(C#Cc3ccccc3OC)ccc2S(=O)(=O)N([C@H](C)CO)C[C@@H]1C	n	n	97	108	n	n	107
C[C@@H]1CCCCO[C@@H](CN(C)S(=O)(=O)c2ccccc2)[C@H](C)CN([C@H](C)CO)C(=O)c2cc(NC(=O)Nc3ccc(C(F)(F)F)cc3)ccc2O1	n	n	n	x	x	x	x
CCCNC(=O)N(C)C[C@@H]1Oc2cc(-c3cccnc3)ccc2S(=O)(=O)N([C@H](C)CO)C[C@H]1C	n	n	n	x	x	x	x
Cc1ccc(S(=O)(=O)N(C)C[C@@H]2Oc3cc(C#CC4CCCC4)ccc3S(=O)(=O)N([C@@H](C)CO)C[C@@H]2C)cc1	n	n	125.3	n	111.7	n	40.2
Cc1noc(C)c1NC(=O)N(C)C[C@H]1Oc2cc(C#CCN(C)C)ccc2S(=O)(=O)N([C@H](C)CO)C[C@@H]1C	n	n	n	x	x	x	x
C[C@H]1CN([C@@H](C)CO)C(=O)c2cc(C#CC(C)(C)O)cnc2O[C@H]1CN(C)C(=O)C1CCCCC1	n	n	n	x	x	x	x
CCC(=O)NC[C@H]1[C@H](c2ccc(C3=CCCC3)cc2)[C@@H](CO)N1C(C)=O	x	n	n	x	x	x	x
CCc1csc(N2[C@H](C#N)[C@@H](c3ccc(-c4cccc(F)c4)cc3)[C@@H]2CO)n1	x	n	98	111	n	n	96
C[C@@H]1CN([C@@H](C)CO)S(=O)(=O)c2ccc(C#Cc3cccc(F)c3)cc2O[C@@H]1CN(C)S(=O)(=O)c1ccccc1F	n	n	106	102	111	34	n
C[C@@H]1CN([C@H](C)CO)C(=O)Cc2cc(NS(=O)(=O)c3ccc(Cl)cc3)ccc2O[C@H]1CN(C)Cc1ccc(Cl)c(Cl)c1	n	n	97.1	107.5	107.2	n	102.5
O=C(Nc1ccccc1)N1CCCCN2[C@H](CO)[C@H](c3ccc(Br)cc3)[C@@H]2C1	x	n	n	x	x	x	x
CC(=O)N1CCCCN2[C@@H](CO)[C@@H](c3ccc(-c4ccc(C)cc4)cc3)[C@@H]2C1	x	n	106	n	n	36	66
O=C(COc1ccc(Br)cc1)Nc1cccc2ncccc12	n	x	x	x	x	x	x
Cn1c(=O)n(C)c2cc(CNCc3cccnc3)ccc21	n	x	x	x	x	x	x
COc1ccc(NC(=O)N2CCCCN3[C@@H](CO)[C@H](c4ccc(C5=CCCCC5)cc4)[C@@H]3C2)cc1	x	n	n	x	x	x	x
SMILES	IDH1 R132H inh	KDM4C inh	T cruzi growth-1	T cruzi growth-2	T cruzi growth-3	NIH3T3 tox	NIH3T3 tox 2
CCn1c(SCC(=O)N2c3ccccc3Sc3ccccc32)nnc1-c1cc(OC)cc(OC)c1	n	x	x	x	x	x	x
COc1ccc(C#Cc2ccc3c(c2)O[C@H](CN(C)C(=O)Nc2cccc(OC)c2)[C@H](C)CN([C@@H](C)CO)S3(=O)=O)cc1	x	n	116.5	111.0	104.3	n	n
COc1cccc(-c2ccc3c(c2)O[C@H](CN(C)C(=O)C2CC2)[C@@H](C)CN([C@H](C)CO)S3(=O)=O)c1	x	n	n	x	x	x	x
Cc1cc(Br)ccc1NC(=O)Cn1nc(C)c([N+](=O)[O-])c1C	n	x	x	x	x	x	x
Cn1c(SCC(=O)Nc2ccccc2Cl)nnc1-c1ccc(Br)cc1	n	x	x	x	x	x	x
O=C(Nc1ccc(C(F)(F)F)cc1)Nc1ccc2c(c1)[C@@H]1C[C@@H](CC(=O)N3CCc4ccccc4C3)O[C@H](CO)[C@@H]1O2	n	n	138.1	97.5	u	n	103.9
COc1ccccc1NC(=O)N1CCCCN2[C@H](C1)[C@@H](c1ccc(C#Cc3ccccc3)cc1)[C@@H]2CO	x	n	107.0	99.3	108.6	35.8	104.8
C[C@H](CO)N1C[C@H](C)[C@H](CN(C)S(=O)(=O)c2ccccc2F)Oc2cc(-c3ccccc3)ccc2S1(=O)=O	n	n	120	100	n	u	45
Cc1ccc(S(=O)(=O)N(C)C[C@@H]2Oc3cc(C4=CCCC4)ccc3S(=O)(=O)N([C@H](C)CO)C[C@H]2C)cc1	n	n	x	x	x	x	x
O=C(CCN1C(=O)C2C3c4ccccc4C(c4ccccc43)C2C1=O)Oc1cccc2cccnc12 (stereo unspecified)	n	x	x	x	x	x	x
C[C@@H]1CN([C@@H](C)CO)C(=O)c2cc(NS(=O)(=O)c3ccc(Cl)cc3)ccc2O[C@@H](C)CCCCO[C@@H]1CN(C)S(=O)(=O)c1ccc(Cl)cc1	x	n	98	101	114	n	n
